This note sets out measurements from ChEMBL document CHEMBL5154815, “A Series of Substituted Bis-Aminotriazines Are Activators of the Natriuretic Peptide Receptor C” (J Med Chem, 2022).

Data set [1] concerns the target T1, Atrial natriuretic peptide receptor 2 (Homo sapiens) (UniProt P20594).
T1 sequence (whole entry): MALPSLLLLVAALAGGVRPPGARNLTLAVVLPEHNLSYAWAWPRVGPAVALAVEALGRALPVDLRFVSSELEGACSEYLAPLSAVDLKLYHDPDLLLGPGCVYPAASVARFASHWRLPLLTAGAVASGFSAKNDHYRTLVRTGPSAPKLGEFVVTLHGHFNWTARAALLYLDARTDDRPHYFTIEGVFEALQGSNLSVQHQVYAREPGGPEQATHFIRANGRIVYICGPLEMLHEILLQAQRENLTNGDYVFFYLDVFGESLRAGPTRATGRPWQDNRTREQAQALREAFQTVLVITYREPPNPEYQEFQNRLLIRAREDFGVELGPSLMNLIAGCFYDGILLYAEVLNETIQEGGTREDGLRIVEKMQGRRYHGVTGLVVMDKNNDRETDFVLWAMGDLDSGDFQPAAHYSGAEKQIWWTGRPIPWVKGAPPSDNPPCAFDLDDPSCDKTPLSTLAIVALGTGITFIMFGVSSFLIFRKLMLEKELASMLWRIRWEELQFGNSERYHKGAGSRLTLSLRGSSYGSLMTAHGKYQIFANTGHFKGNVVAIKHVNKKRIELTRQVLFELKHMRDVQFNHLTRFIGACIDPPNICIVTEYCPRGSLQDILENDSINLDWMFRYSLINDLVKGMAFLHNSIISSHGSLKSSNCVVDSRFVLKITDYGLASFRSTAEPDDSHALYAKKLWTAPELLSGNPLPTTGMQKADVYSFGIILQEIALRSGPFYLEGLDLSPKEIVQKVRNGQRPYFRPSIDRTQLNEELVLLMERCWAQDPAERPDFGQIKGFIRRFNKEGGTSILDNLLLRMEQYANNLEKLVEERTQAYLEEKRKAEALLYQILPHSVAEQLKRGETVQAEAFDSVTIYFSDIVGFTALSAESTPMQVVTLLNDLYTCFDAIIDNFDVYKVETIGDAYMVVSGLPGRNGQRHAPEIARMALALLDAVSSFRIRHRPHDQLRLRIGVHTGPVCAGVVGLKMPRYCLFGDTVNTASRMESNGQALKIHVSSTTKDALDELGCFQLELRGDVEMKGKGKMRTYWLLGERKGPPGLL
Description: Agonist activity at NPRB in human HeLa cells assessed as increased cGMP formation at 1 uM incubated for 30 mins in presence of IBMX by ELISA. It is filed as cell-based. The note with it: filed as agonist. An outline of the steps: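 HeLa cells grown in high-glucose DMEM with 10% heat-inactivated bovine serum, penicillin and streptomycin at 5% CO2. Medium was changed on the assay day, then cells equilibrated 4 h. ANP, CNP and cANF4–23 (1 μM) or test compounds (10 μM) were added with IBMX (1 mM) for 30 min. Lysis used 1% Triton-X/0.1 M HCl. Supernatant cGMP was read by ELISA and normalized to BCA protein; points are independent biological replicates.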
In general terms: ELISA stands for enzyme-linked immunosorbent assay.

Data set [2] deals with T2, Atrial natriuretic peptide receptor 3 (Rattus norvegicus, UniProt P41740).
T2 sequence (P41740 whole entry): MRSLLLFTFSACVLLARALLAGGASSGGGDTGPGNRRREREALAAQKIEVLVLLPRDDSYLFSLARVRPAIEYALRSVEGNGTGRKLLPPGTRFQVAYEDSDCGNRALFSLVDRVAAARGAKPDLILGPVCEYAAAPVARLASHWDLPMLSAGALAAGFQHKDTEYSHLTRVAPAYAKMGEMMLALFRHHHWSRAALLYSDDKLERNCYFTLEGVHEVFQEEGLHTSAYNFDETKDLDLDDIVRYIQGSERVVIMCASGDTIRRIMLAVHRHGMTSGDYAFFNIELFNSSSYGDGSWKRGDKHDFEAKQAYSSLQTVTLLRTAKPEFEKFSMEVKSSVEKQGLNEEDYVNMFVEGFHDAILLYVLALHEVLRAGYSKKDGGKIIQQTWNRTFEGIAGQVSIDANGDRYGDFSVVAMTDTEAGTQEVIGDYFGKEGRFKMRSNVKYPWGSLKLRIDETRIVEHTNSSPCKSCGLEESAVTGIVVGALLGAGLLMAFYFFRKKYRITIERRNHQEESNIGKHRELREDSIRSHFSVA
Description: Agonist activity at NPRC in rat aorta assessed as vasorelaxation by Organ bath assay. It counts as tissue-based.

For data set [3] the following is noted: rat, hepatocytes, 20 min, 1 µM.
Data set [4] concerns the target T2, Atrial natriuretic peptide receptor 3. Description: Agonist activity at NPRC in rat small mesenteric arteries assessed as vasorelaxation by Organ bath assay. It is filed as tissue-based, Artery.
Another data set has as its target T3, Cytochrome P450 2C8 (Homo sapiens, UniProt P10632).
T3 sequence (P10632 whole entry): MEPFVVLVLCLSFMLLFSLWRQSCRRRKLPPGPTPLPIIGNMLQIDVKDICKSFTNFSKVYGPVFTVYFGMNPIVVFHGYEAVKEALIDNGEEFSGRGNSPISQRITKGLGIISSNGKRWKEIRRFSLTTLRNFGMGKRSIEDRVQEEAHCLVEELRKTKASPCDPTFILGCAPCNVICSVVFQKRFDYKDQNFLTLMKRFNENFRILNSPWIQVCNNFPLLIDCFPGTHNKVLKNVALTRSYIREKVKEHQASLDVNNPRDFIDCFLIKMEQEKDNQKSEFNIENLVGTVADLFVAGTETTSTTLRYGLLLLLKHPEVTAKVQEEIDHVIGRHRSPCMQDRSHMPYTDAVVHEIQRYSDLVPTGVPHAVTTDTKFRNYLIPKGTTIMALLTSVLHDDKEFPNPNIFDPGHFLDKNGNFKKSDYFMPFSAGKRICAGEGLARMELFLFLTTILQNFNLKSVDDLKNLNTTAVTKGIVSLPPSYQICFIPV
Description: Inhibition of CYP2C8 in human liver microsomes using amodiaquine as a substrate preincubated for 10 mins followed by NADPH addition and measured after 10 mins by LC/MS/MS analysis. (Liver microsomes are a subcellular fraction often used to study metabolism.)

The nature of data set [5]: Permeability of the compound in PBS at pH 7.4 incubated for 5 hrs by LC/MS based PAMPA assay. The following applies: pH 7.4, 5 h. A general note: In PAMPA a lipid-coated filter parts donor from acceptor wells.
A short description of data set [6]: Stability of compound in pooled human plasma assessed as half life measured upto 120 mins by LC/MS/MS analysis. The following applies: 2 h.
For data set [7], the target named is T4, Atrial natriuretic peptide receptor 3 (Homo sapiens, UniProt P17342).
T4 sequence (P17342 whole entry): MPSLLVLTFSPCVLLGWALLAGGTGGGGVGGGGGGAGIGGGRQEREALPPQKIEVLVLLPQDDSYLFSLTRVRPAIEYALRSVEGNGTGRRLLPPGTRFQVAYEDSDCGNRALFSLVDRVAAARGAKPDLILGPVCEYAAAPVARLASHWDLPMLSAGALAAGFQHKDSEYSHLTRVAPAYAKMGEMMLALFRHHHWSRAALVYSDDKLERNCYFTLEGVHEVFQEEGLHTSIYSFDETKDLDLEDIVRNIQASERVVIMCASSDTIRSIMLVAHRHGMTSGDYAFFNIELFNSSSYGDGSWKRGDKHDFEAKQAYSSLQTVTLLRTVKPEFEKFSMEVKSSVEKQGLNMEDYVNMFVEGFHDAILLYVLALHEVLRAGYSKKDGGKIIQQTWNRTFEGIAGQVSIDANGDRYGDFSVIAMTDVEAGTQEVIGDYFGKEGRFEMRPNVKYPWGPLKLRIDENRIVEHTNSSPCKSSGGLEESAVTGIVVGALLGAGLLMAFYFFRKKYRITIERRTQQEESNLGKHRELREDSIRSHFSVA
Description: Binding affinity to CM5 sensor chip immobilized human NPR-C (27 to 541 residues) assessed as dissociation constant by surface plasmon resonance analysis.

Data set [8] has as its target T5, Cytochrome P450 3A4 (Homo sapiens, UniProt P08684). Description: Inhibition of CYP3A4 in human liver microsomes using midazolam as a substrate preincubated for 10 mins followed by NADPH addition and measured after 20 mins by LC/MS/MS analysis.
Data set [9] is described as follows: Stability in Sprague-Dawley rat hepatocytes assessed as clearance per […] at 1 uM after 20 mins by LC-MS/MS analysis. It counts as ADME, cell-based, Hepatocyte.
A further data set addresses Cytochrome P450 2C9 (Homo sapiens, UniProt P11712). Description: Inhibition of CYP2C9 in human liver microsomes using diclofenac as substrate preincubated for 10 mins followed by NADPH addition and measured after 10 mins by LC/MS/MS analysis.
In data set [10] the target is T5, Cytochrome P450 3A4. Description: Inhibition of CYP3A4 in human liver microsomes using testosterone as a substrate preincubated for 10 mins followed by NADPH addition and measured after 10 mins by LC/MS/MS analysis.
Data set [11] can be described thus: Protein binding in human plasma by equilibrium dialysis assay.
Data set [12] can be described thus: Solubility of compound in PBS at 10 mM after 3 hrs by UV analysis. The following applies: buffer, 10000 µM.
A further data set has as its target Cytochrome P450 2C19 (Homo sapiens, UniProt P33261). Description: Inhibition of CYP2C19 in human liver microsomes using S-mephenytoin as substrate preincubated for 10 mins followed by NADPH addition and measured after 20 mins by LC/MS/MS analysis.
For the next data set, the target named is T6, Cytochrome P450 1A2 (Homo sapiens, UniProt P05177).
T6 sequence (P05177 whole entry): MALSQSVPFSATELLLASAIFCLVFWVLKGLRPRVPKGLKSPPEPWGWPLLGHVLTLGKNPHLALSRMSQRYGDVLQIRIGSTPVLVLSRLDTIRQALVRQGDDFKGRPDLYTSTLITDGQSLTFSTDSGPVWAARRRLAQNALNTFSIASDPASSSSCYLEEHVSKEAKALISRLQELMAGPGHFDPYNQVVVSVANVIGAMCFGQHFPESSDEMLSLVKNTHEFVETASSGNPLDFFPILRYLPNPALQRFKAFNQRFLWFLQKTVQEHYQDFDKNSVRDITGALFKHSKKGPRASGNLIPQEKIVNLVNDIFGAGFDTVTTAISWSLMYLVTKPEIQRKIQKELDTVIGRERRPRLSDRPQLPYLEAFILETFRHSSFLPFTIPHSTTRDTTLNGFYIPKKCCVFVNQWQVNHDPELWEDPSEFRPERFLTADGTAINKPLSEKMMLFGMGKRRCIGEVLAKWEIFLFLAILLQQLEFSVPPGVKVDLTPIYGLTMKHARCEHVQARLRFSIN
Description: Inhibition of CYP1A2 in human liver microsomes using phenacetin as substrate preincubated for 10 mins followed by NADPH addition and measured after 10 mins by LC/MS/MS analysis.

The source made the active and inactive calls. The calls are words filed in the database; no cut-off is given here.

T5 sequence (P08684 whole entry): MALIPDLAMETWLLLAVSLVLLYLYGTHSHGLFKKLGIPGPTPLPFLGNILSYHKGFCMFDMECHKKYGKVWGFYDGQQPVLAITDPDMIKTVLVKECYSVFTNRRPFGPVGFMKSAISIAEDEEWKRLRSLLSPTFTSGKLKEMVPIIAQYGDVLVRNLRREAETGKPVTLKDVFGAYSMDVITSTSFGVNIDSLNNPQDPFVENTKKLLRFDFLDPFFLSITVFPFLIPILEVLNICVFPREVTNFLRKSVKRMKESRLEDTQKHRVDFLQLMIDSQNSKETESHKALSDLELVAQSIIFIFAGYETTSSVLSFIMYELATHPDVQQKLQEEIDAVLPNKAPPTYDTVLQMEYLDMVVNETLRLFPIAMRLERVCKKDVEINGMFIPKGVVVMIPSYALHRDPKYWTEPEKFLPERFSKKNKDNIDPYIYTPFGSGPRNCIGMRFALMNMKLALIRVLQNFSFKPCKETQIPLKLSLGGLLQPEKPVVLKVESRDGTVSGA
Chain of Cytochrome P450 2C9 (P11712 whole entry): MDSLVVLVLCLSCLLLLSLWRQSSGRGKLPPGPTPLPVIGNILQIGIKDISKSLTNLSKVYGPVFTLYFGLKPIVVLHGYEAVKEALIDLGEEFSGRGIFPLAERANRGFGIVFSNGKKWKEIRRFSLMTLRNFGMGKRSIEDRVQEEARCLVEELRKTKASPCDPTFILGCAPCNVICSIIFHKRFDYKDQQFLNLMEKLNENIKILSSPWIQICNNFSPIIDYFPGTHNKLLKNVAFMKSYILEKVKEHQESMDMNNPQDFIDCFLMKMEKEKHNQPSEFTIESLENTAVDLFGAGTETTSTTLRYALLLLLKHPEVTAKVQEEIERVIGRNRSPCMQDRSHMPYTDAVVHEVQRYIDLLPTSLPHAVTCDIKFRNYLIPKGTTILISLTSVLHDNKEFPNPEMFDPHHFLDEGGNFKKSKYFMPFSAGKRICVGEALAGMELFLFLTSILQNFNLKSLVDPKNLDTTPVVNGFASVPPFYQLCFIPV
Chain of Cytochrome P450 2C19 (P33261 whole entry): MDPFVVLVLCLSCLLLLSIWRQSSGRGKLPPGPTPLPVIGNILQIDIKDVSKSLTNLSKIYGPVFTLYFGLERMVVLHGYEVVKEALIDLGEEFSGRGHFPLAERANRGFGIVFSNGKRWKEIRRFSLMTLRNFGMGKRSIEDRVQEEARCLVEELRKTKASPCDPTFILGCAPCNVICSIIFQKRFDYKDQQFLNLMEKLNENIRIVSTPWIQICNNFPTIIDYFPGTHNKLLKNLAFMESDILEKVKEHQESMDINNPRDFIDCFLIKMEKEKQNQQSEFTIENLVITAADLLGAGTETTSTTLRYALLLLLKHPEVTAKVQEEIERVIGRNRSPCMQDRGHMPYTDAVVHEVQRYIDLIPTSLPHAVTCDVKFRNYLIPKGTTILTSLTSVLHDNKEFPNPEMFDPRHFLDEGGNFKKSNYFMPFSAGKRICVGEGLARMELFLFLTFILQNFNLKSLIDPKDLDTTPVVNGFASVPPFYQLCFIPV

Consider `CC[C@H](C)[C@@H]1NC(=O)[C@H](CCCNC(=N)N)NC(=O)[C@H](CC(=O)O)NC(=O)[C@H](CCSC)NC(=O)[C@H](CCCNC(=N)N)NC(=O)CNC(=O)CNC(=O)[C@H](Cc2ccccc2)NC(=O)[C@@H](NC(=O)[C@H](CO)NC(=O)[C@H](CO)NC(=O)[C@H](CCCNC(=N)N)NC(=O)[C@H](CCCNC(=N)N)NC(=O)[C@H](CC(C)C)NC(=O)[C@@H](N)CO)CSSC[C@@H](C(=O)N[C@@H](CC(N)=O)C(=O)N[C@@H](CO)C(=O)N[C@@H](Cc2ccccc2)C(=O)N[C@@H](CCCNC(=N)N)C(=O)N[C@@H](Cc2ccc(O)cc2)C(=O)O)NC(=O)CNC(=O)[C@H](CC(C)C)NC(=O)CNC(=O)[C@H](CO)NC(=O)[C@H](CCC(N)=O)NC(=O)[C@H](C)NC(=O)CNC1=O`, for which, in data set [1], the result was Active.

As to `CC(=O)Nc1ccc(Nc2ncnc(N[C@@H](CC(C)C)C(=O)O)n2)cc1`, the figures for the half-maximal effective concentration (EC50) in data set [2] and in data set [4] were 6.2 µM and 22.2 µM, respectively. Besides, the figures for the t1/2 in data set [3] and in data set [6] were 3.613 h and greater than 1 h, respectively. The IC50 at Cytochrome P450 2C8, at Cytochrome P450 3A4 [8], at Cytochrome P450 2C9, against Cytochrome P450 3A4 [10], at Cytochrome P450 2C19 and against Cytochrome P450 1A2 was greater than 50 µM each time. In addition, in [5], the Papp is recorded as < 0.001 10^-6 cm/s. For the same compound, the dissociation constant Kd in [7] was determined as 220 µM. The CLH in data set [9] is less than 6.4 µL/min. The compound further displayed a PPB in [11] of 85.4%. Further, the solubility in data set [12] was greater than 71.68 mg/mL.

What is called EC50 is the concentration that produces a half-maximal response. The term IC50 denotes the midpoint of a concentration-inhibition curve. Low readings indicate greater potency, high ones weaker potency. In general, Kd refers to a measure of binding affinity in units of concentration. What is called solubility is how much of the substance goes into solution per volume. A lower solubility goes with a poorly soluble substance.
